Measured values as given in ChEMBL document CHEMBL4364291, “Benzylideneacetone Derivatives Inhibit Osteoclastogenesis and Activate Osteoblastogenesis Independently Based on Specific Structure-Activity Relationship” (J Med Chem, 2019).
Calls of active or inactive are those of the source. The calls are words filed in the database; no cut-off is given here.

Columns and labels:
Mus musculus [1] = assay: Antiosteoporotic activity in ddY mouse model of OVX-induced osteoporosis assessed as increase in femur bone mineral density at 1 mg/kg, po administered once daily via gavage for 4 weeks by microcomputed tomographic analysis; type: functional, organism-based
Summary of the method: (§1)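 Female ddY mice were ovariectomized. Oral gavage began 1 week after surgery and ran once daily for 28 d. Vehicle was 300 μL PBS containing 0.5% (v/v) DMSO, also given to sham and OVX controls. Mice were then euthanized and femur and tibia fixed for CT imaging. Values are mean ± SD of four mice.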

Mus musculus [2] = assay: Antiosteoporotic activity in ddY mouse model of OVX-induced osteoporosis assessed as increase in ratio of bone volume/trabecular volume in femur bone at 1 mg/kg, po administered once daily via gavage for 4 weeks by microcomputed tomographic analysis; type: functional, organism-based; summary of the method: as §1
Mus musculus [3] = assay: Antiosteoporotic activity in ddY mouse model of OVX-induced osteoporosis assessed as increase in trabecular number in femur bone at 1 mg/kg, po administered once daily via gavage for 4 weeks by microcomputed tomographic analysis; type: functional, organism-based; summary of the method: as §1
Mus musculus [4] = assay: Antiosteoporotic activity in ddY mouse model of OVX-induced osteoporosis assessed as reduction in trabecular separation in femur bone at 1 mg/kg, po administered once daily via gavage for 4 weeks by microcomputed tomographic analysis; type: functional, organism-based; summary of the method: as §1
Mus musculus [5] = assay: Antiosteoporotic activity in ddY mouse model of OVX-induced osteoporosis assessed as increase in new bone volume in femur bone at 1 mg/kg, po administered once daily via gavage for 4 weeks by microcomputed tomographic analysis; type: functional, organism-based; summary of the method: as §1
T-24 = assay: Antiproliferative activity against human T24 cells after 24 hrs by MTT assay; type: functional; settings: T-24, 24 h, read-out: LD50 (the source's name)
[6] = Potency index, ratio of alendronate IC50 to test compound IC50 for inhibition of M-CSF/RANKL-induced osteoclast differentiation in C57BL/6 mouse bone marrow macrophages by measuring decrease in multinucleated TRAP+ cells incubated for 6 days with fresh media replacement on day 3 and measured on day 6 by TRAP staining-based microscopic analysis; type: functional, BMDM
[7] = Toxicity in ddY mouse model of OVX-induced osteoporosis assessed as increase in body weight at 1 mg/kg, po administered once daily via gavage for 4 weeks measured 5 weeks post OVX-challenge; type: organism-based; settings: in vivo, 840 h
Summary of the method: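 Dosing of ddY mice began one week after ovariectomy: compound in 300 μL of 0.5% (v/v) DMSO-containing PBS by gavage once daily for 28 d. OVX and sham controls received vehicle. Body weight was compared with sham control 5 weeks after OVX.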

BMDM [8] = assay: Inhibition of RANKL-induced osteoclastogenesis in C57BL/6 mouse bone marrow macrophages assessed as effect on NFkappaB expression at 10 uM measured over 5 days by Western blot analysis; type: functional, cell-based
Summary of the method: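 C57BL/6 BMM were grown with M-CSF plus RANKL over the course of osteoclastogenesis, treated at 0.5 or 10 μM. NF-κB and NFATc1 were followed by Western blot. The negative control was M-CSF only.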

[9] = Inhibition of M-CSF/RANKL-induced osteoclast differentiation in C57BL/6 mouse bone marrow macrophage assessed as reduction in multinucleated TRAP+ cells at 10 uM incubated for 6 days with fresh media replacement on day 3 and measured on day 6 by TRAP staining-based microscopic analysis relative to control; type: functional; settings: C57BL/6, BMDM
Summary of the method: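 BMM came from femur and tibia marrow of 5–8-week-old male C57BL/6 mice and were purified over lymphocyte separation medium. Cells, 1 × 10^5 per well, were grown in α-MEM/10% FBS with M-CSF (60 ng/mL) and RANKL (150 ng/mL) for 6 d, medium changed day 3. Compound range was 0.01−100 μM. TRAP+ multinucleated cells were counted on day 6.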

BMDM [10] = assay: Inhibition of M-CSF/RANKL-induced osteoclast differentiation in C57BL/6 mouse bone marrow macrophages co-cultured with mouse MC3T3-E1 cells assessed as reduction in multinucleated TRAP+ cells at 10 uM measured on day 6 by TRAP staining-based inverted microscopic analysis; type: functional, cell-based
Summary of the method: (§2)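 C57BL/6 BMM were cocultured with MC3T3-E1 preosteoblasts in osteoclast and osteoblast differentiation factors. The negative control had M-CSF only. Compound was added at a final 10 μM. TRAP staining and inverted-microscope inspection were done on day 6.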

BMDM [11] = assay: Inhibition of M-CSF/RANKL-induced osteoclast differentiation in C57BL/6 mouse bone marrow macrophages co-cultured with mouse MC3T3-E1 cells assessed as reduction in multinucleated TRAP+ cells measured on day 6 by TRAP staining-based inverted microscopic analysis; type: functional, cell-based; summary of the method: as §2
MC3T3-E1 [12] = assay: Induction of osteoblast differentiation in mouse MC3T3-E1 cells assessed as increase in osteocalcin expression at 50 uM after 7 days by Western blot analysis relative to control; type: functional
Summary of the method: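 MC3T3-E1 cells were differentiated with osteoblast differentiation factors, with or without 50 μM compound, for 21 d. The negative control lacked differentiation factors. Osteocalcin in culture medium was measured by Western blot at 7, 14 and 21 d. Values are mean ± SD of three independent experiments.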

BMDM [13] = assay: Inhibition of M-CSF/RANKL-induced osteoclast differentiation in C57BL/6 mouse bone marrow macrophages co-cultured with mouse MC3T3-E1 at 10 uM measured on day 7; type: functional, cell-based
MC3T3-E1 [14] = assay: Induction of osteoblast differentiation in ascorbic acid/beta-glycerophosphate-induced mouse MC3T3-E1 cells co-cultured with C57BL/6 mouse bone marrow macrophages assessed as increase in osteocalcin expression at 10 uM measured on day 7 by Western blot analysis; type: functional, cell-based
Summary of the method: (§3)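 MC3T3-E1 and C57BL/6 BMM cocultures were given osteoblast plus osteoclast differentiation factors, with or without 10 μM compound, for 21 d. The negative control had M-CSF only. Osteocalcin in culture medium was quantified by Western blot at 7, 14 and 21 d.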

MC3T3-E1 [15] = assay: Induction of osteoblast differentiation in ascorbic acid/beta-glycerophosphate-induced mouse MC3T3-E1 cells co-cultured with C57BL/6 mouse bone marrow macrophages assessed as increase in osteocalcin expression at 10 uM measured on day 14 by Western blot analysis; type: functional, cell-based; summary of the method: as §3
[16] = Cytotoxicity against human ASC cells after 24 hrs by MTT assay; type: cell-based; settings: read-out: LD50
Summary of the method: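 Human adipose-derived mesenchymal stem cells were grown in CB-ADMSC-GM medium at 37 °C under 5% CO2. Cell growth and survival were measured by MTT assay and reported as LD50.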

[17] = Cytotoxicity against human HaCaT cells after 24 hrs by MTT assay; type: cell-based; settings: read-out: LD50
Summary of the method: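 Cells were maintained in DMEM at 37 °C under 5% CO2. Growth and survival were estimated by MTT assay, and the value is reported as LD50.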

Compound: COc1ccc(/C=C/C(C)=O)cc1O
- Activity (Mus musculus [1]): Active
- Activity (Mus musculus [2]): Active
- Activity (Mus musculus [3]): Active
- Activity (Mus musculus [4]): Active
- Activity (Mus musculus [5]): Active
- CC50 (T-24): 180 µM
- Ratio IC50 [6]: 30
- Activity [7]: Toxic

Compound: CC(=O)/C=C/c1ccc(O)c(O)c1
- inhibition (BMDM [8]): inactive
- inhibition at 10 µM [9]: 100%
- inhibition (BMDM [10]): Active
- inhibition (BMDM [11]): Dose-dependent effect
- fold change (FC) (MC3T3-E1 [12]): 1.8
- inhibition (BMDM [13]): Active
- Activity (MC3T3-E1 [14]): Active
- Activity (MC3T3-E1 [15]): Active
- CC50 at 24 h [16]: 2800 µM
- CC50 at 24 h [17]: 3500 µM
